# Rows were chosen to be rich in hits. Some 6.4% of all compounds tested hit in one or more screens of this group.
# HUVEC inhibit: human endothelial cell proliferation inhibition. HUVEC proliferation, CellTiter-Glo luminescence, 72 h; hits give low values. viability, % at 10 µM (by protocol). 86,000 compounds, 1.1% hits;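 active = viability at or below 30%; inactive = viability above 30%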;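 note: 100% = median luminescence of DMSO-only cell control wells on each plate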
# Jurkat viability: cytotoxicity toward Jurkat cells; inhibition, % at 4 µM; Jurkat E6.1 viability, ATP luminescence, 48 h; 56,000 compounds, 1.2% hits;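 active = inhibition above the mean inhibition of all tested compounds plus 3 SD, cut at about 28% in these data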
# H69AR inhibit: growth inhibitors of human H69AR lung tumor cells; viability, % at 10 µM; H69AR lung tumor viability, ATP luminescence, 72 h; hits give low values; 85,000 compounds, 6% hits;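 active = viability at or below 40%; inactive = viability above 40%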;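 note: multidrug resistant small cell line overexpressing MRP-1 efflux transporter; 100% = mean luminescence of untreated control wells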
# tolC growth inh: E. coli tolC mutant growth inhibition; E. coli BW25113 tolC mutant growth, OD615; growth inhibition, % at 10 µM (by protocol); 65,000 compounds, 2.2% hits; AID 573;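 active = growth inhibition at or above a cutoff equal to the mean over every tested compound plus 3 SD, cut at about 60% in these data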;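 note: growth measured after 20 h incubation at 37 °C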
#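 Test system – E. coli BW25113 ΔtolC::kan, tolC deletion mutant strain · Detection – OD at 615 nm · Buffer or medium – LB with kanamycin 50 µg/mL · Times – 20 h compound exposure of bacteria at 37 °C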
# Ecoli WT expand: blocks growth of wild type E. coli BW25113; growth inhibition, % at 100 µM; OD600 absorbance; 98,000 compounds, 0.15% hits;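 active = growth inhibition above about 50% at one test dose, limit read from the data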;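 note: growth measured after 20 h incubation at 37 °C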
# Fibroblast inh: blocks proliferation of human lung fibroblasts | AID 719 | viability, % at 10 µM | 85,000 compounds, 1.1% hits | LL 47 human lung fibroblast viability, ATP luminescence; hits give low values;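 active = viability at or below 50% in the single dose screen; inactive = viability above 50%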;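 note: compound exposure lasted 72 h before the ATP readout; 100% = median luminescence of untreated cell-only wells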
#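 Material: human lung fibroblast line LL 47, low passage; Evaluation: viability percentage against median untreated-cell control; Buffer or medium: 15% FBS in IMEM; Incubation: 72 h compound exposure at 37 °C after overnight plating; Dosing: 0.1% DMSO in all compound wells; Measured by: CellTiter-Glo luminescence.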
# Starred values were filed as active, the others as inactive; . = no result shown.
SMILES,HUVEC inhibit,Jurkat viability,H69AR inhibit,tolC growth inh,Ecoli WT expand,Fibroblast inh
CCOC(=O)CN1C(=O)C(=O)c2cccc(C)c21,108,0,33*,-12,2,102
COc1ccc(CNC(=O)c2cnccn2)cc1,113,.,92,.,7,97
Cc1nnc(-n2ncc(C#N)c2N)c2nn(-c3ccccc3F)c(C)c12,96,.,90,.,.,89
Cc1sc2ncnc(NCC(c3ccco3)N3CCCC3)c2c1C (stereo not drawn),75,.,36*,.,3,89
O=c1c2cc3ccccc3n2cnn1Cc1ccccc1F,79,50*,17*,75*,5,77
COc1cc(/C=C2/C(=N)N3C=CSC3=NC2=O)ccc1OCCCOc1ccccc1C,15*,.,6.1*,.,-4,66
Cc1cccc2sc(NC(=O)C3c4ccccc4Oc4ccccc43)nc12,.,.,.,.,-14,.
COc1ccc(N(CC(=O)NC2CCCCC2)C(=O)CNC(=O)c2ccco2)cc1OC,105,.,105,.,.,104
Cc1c(C(=O)c2no[n+]([O-])c2C(=O)c2cnn(C)c2C)cnn1C,61,-3,1.8*,-6,4,101
CCc1nc(N2CCCCC2)c2oc3ccccc3c2n1,92,-1,77,100*,-6,87
Cc1ccc(C)c2nc(SCC(=O)N3CCCc4ccccc43)c(C#N)cc12,.,.,.,.,-10,.
O=C(Nc1nnc(COc2ccccc2)s1)C1CCN(S(=O)(=O)c2ccc(Cl)cc2)CC1,77,.,33*,.,1,81
Cc1cc2c(=O)n(Cc3ccco3)c(SCC(=O)c3ccc(Cl)s3)nc2s1,82,12,13*,9,1,100
CCOC(=O)c1[nH]c2ccc(OC)cc2c1NC(=O)c1ccc2c(c1)OCO2,90,.,69,10,-3,97
O=C(NC(C(=O)c1ccccc1)n1ccc(=O)[nH]c1=O)c1ccccc1 (stereo not drawn),94,0,81,-10,3,103
COc1ccc(N(CC(=O)NCC2CCCO2)C(=O)CCC(=O)Nc2nccs2)cc1 (stereo not drawn),90,.,92,.,.,95
CCCN(CC1CC1)C(=O)COC(=O)c1[nH]c(C)c(C(=O)OCC)c1C,104,.,67,.,1,94
O=C(Nc1cccc(-c2cnc3ccccc3n2)c1)c1cccc(NC(=O)c2ccco2)c1,17*,.,8.1*,.,-1,35*
CC1(C)CC(=O)C2=C(C1)Nc1ccccc1N=C2,88,9,0.3*,-2,12,99
Cc1[nH]c2ccccc2c1CN1CCc2ccccc2C1,79,.,35*,.,1,63
CC(Oc1cc(-c2ccccc2)cc2ccccc12)C(=O)N1CCOCC1 (stereo not drawn),80,.,36*,.,-12,94
COc1cccc(N2CCN(CC(=O)Nc3nc4c(s3)CC(C)CC4)CC2)c1 (stereo not drawn),91,-2,98,95*,-9,100
Cc1cccc(C)c1OCCCCc1c(C)n[nH]c1C,92,15,101,49,5,96
Cc1ccc2c(C)c(C(=O)N(Cc3cccs3)C3CCS(=O)(=O)C3)oc2c1 (stereo not drawn),74,.,81,.,-12,90
CCCCn1nc(C(=O)N[C@@H](CCSC)c2nc3ccccc3[nH]2)c2ccccc2c1=O,76,.,36*,.,-9,97
SMILES,HUVEC inhibit,Jurkat viability,H69AR inhibit,tolC growth inh,Ecoli WT expand,Fibroblast inh
COc1ccccc1N1CCN(Cc2nc(N)nc(Nc3ccc(C)c(Cl)c3)n2)CC1,.,15,.,69*,3,.
COc1cc(C2C(C#N)=C(N)Oc3cc(O)ccc32)cc(OC)c1OC (stereo not drawn),54,.,27*,.,2,47*
COc1cc(-c2nc3ccccn3c2/N=C/c2ccccc2)ccc1O,.,.,.,.,-5,.
COc1ccc(-c2nnc(SCc3ccccc3)n2N)cc1,95,3,.,-18,0,101
CCOC(=O)c1c(-c2ccccc2)oc2cc(CN(C)C)c(O)c(CN(C)C)c12,9.3*,.,10*,.,.,94
CCc1cccc(CC)c1NC(=O)CN1CC(C)SC1=NC1CCCCC1 (stereo not drawn),99,.,93,.,8,88
COc1ccc(C(=O)c2no[n+]([O-])c2C(=O)c2ccc(OC)cc2)cc1,.,-2,.,-4,4,.
COc1ccc(CC(=O)Nc2ccc(-c3nnc(-c4ccccc4)o3)cc2)cc1OC,92,-5,78,-10,0,97
C=CCn1c(SCc2c(C)noc2C)nc2sc(C)c(C)c2c1=O,52,.,20*,.,-13,68
COc1ccc(Cn2nnnc2C(CC(C)C)N2CCN(c3ccccc3)CC2)cc1 (stereo not drawn),99,7,83,25,-15,98
O=C(/C=C/c1ccccc1)CC(O)(c1ccccc1)C(F)(F)C(F)F (stereo not drawn),5.3*,.,1.3*,.,-1,32*
Cc1noc(C)c1CSc1nc2sc(C)c(C)c2c(=O)n1-c1ccccc1,69,-6,59,16,-14,85
Cc1ccc(-c2nnn(CC(=O)N(CC(=O)NC3CCCC3)c3ccc(F)c(Cl)c3)n2)o1,52,.,7.8*,.,.,83
Cn1c(SCC(=O)Nc2ccc(N3CCOCC3)cc2)nnc1-c1ccccc1,15*,-5,86,-5,-2,105
O=C(Nc1nc2ccccc2s1)C1CC(=O)N(c2ccc(Br)cc2)C1 (stereo not drawn),81,.,66,.,-6,103
Cc1cccc(N2CC(c3nc4ccccc4n3C)CC2=O)c1C (stereo not drawn),96,-4,88,100*,.,99
O=C1OC(Nc2ccc3c(c2)OCO3)c2ccccc21 (stereo not drawn),56,.,16*,-2,-4,49*
Cc1ccc(C2/C(=C(/O)c3ccc(Br)cc3)C(=O)C(=O)N2Cc2ccco2)o1 (stereo not drawn),93,-6,90,16,-3,103
Cc1ccc(Cl)cc1N1CCN(C(=O)c2ccc(NS(=O)(=O)c3c(C)noc3C)cc2)CC1,.,2,.,71*,-19,.
N#Cc1cc2c(nc1SCC(=O)Nc1sc3c(c1C#N)CCC3)CCCCCC2,77,.,11*,.,-15,75
Cc1ccc(-n2c(SCC(=O)Nc3ccc4cn[nH]c4c3)nnc2-c2ccco2)cc1,82,-2,32*,6,1,82
CN(CCO)c1cc(Sc2nc3ccccc3s2)c2nonc2c1[N+](=O)[O-],75,.,4.3*,.,4,30*
O=C(CSc1nc2nc(-c3cccs3)cc(C(F)(F)F)c2c(=O)[nH]1)NCc1ccco1,.,10,.,91*,-13,.
O=C(COc1ccccc1Cl)Nc1ccc(Cl)cn1,94,-6,85,7,-17,100
COc1cccc2cc(-c3nnc(SCC(=O)Nc4cc(C(F)(F)F)ccc4Cl)n3N)oc12,69,6,7.6*,-1,-8,88
CC(=O)Oc1ccc(N2C(=O)C3C(C2=O)C2(C)C=CC3(C)O2)cc1 (stereo not drawn),95,20,2.3*,18,.,27*
COc1ccc(OC)c(C(=O)c2coc3ccc(O)cc23)c1,78,-8,24*,24,4,99

# Compound activity: PubChem, several laboratories
